From ChEMBL document CHEMBL4028857, “Anchimerically Activated ProTides as Inhibitors of Cap-Dependent Translation and Inducers of Chemosensitization in Mantle Cell Lymphoma” (J Med Chem, 2017)
Activity calls are given as the source filed them. The calls are words filed in the database; no cut-off is given here.

Tests used:
[1] = target: T1, Adenosine 5'-monophosphoramidase HINT1 (Homo sapiens, UniProt P49773); test: Prodrug activation in human Z138 cells assessed as Hint1 mediated 2-amino-7-(2-(4-chlorophenoxy)ethyl)-9-((2R,3R,4S,5R)-3,4-dihydroxy-5-(phosphonooxymethyl)tetrahydrofuran-2-yl)-6-oxo-6,9-dihydro-1H-purin-7-ium formation per 5 million cells at 150 uM after 12 hrs by LC-MS/MS analysis; type: cell-based
How it was run: (§1)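 Mantle cell lymphoma cells (five million) grown in RPMI with 10% FBS, penicillin/streptomycin and L-glutamine at 37 °C, 5% CO2, then exposed to 150 µM compound for 12 h at 37 °C. Washed with ice-cold PBS, pellet extracted in MeOH/NH4OAc (60:40) with 80 fmol internal standards, three liquid-N2 freeze–thaw cycles, filtered, dried, redissolved in 20 mM HEPES pH 7.2. Analysed by LC-MS/MS against a standard curve.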

[2] = Oral bioavailability in Sprague-Dawley rat at 25 mg/kg by LC-MS/MS analysis; type: ADME, organism-based; details: in vivo
How it was run: (§2)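 Female Sprague-Dawley rats (250-274 g, n=3, catheterized femoral/jugular veins) dosed once p.o. by gavage (25 mg/kg) then, after a 3-day washout, i.v. (2.5 mg/kg). Formulation: 10 mg/mL in 0.5% aqueous CMC with 5% DMSO. Serial blood draws to 480 min into K2EDTA; plasma protein-precipitated with acetonitrile plus internal standards; LC-MS/MS (positive MRM); non-compartmental PK; %F from dose-normalized AUC per rat.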

[3] = Cytotoxicity against human Mino cells assessed as reduction in cell survival at 100 uM after 48 hrs in presence of ibrutinib by Annexin V/propidium iodide based flow cytometric analysis
How it was run: (§3)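 MCL lines treated 48 h with compound re-added daily (alone or with co-drug; ibrutinib 25 µM), then survival assessed by Annexin V/PI flow cytometry.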

[4] = Half life in Sprague-Dawley rat plasma at 150 uM at pH 7.4 by RP-LCMS analysis; type: ADME
How it was run: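 Pooled female Sprague-Dawley rat plasma, pre-warmed 2 min at 37 °C, incubated with compound in triplicate at 37 °C to follow deprotection and half-life.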

[5] = target: Eukaryotic translation initiation factor 4E (Homo sapiens) (UniProt P06730); test: Inhibition of eIF4E in human Mino cells assessed as down regulation of Bcl-2 expression at 50 to 200 uM after 48 hrs by Western blot method; type: cell-based
How it was run: (§4)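 MCL lines treated 48 h with compound; protein quantified and Western blotted with eIF4E, eIF4G, actin, c-Myc and Bcl-2 antibodies.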

[6] = tested on: Z-138; test: Antiproliferative activity against human Z138 cells preincubated for 48 hrs followed by thymidine addition measure after 16 hrs by Thymidine incorporation assay; type: functional, cell-based
How it was run: (§5)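 MCL lines treated 48 h with compound re-added daily, alone or with co-drug (ibrutinib 25 µM where used), then thymidine added for a further 16 h; proliferation read as thymidine incorporation.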

[7] = tested on: Z-138; test: Antiproliferative activity against human Z138 cells at 200 uM preincubated for 48 hrs followed by thymidine addition measure after 16 hrs by Thymidine incorporation assay; type: functional; how it was run: as §5
[8] = target: Eukaryotic translation initiation factor 4E (Homo sapiens) (UniProt P06730); test: Inhibition of eIF4E in human Mino cells assessed as down regulation of c-Myc protein expression at 100 uM after 48 hrs by Western blot analysis; type: cell-based; how it was run: as §4
[9] = AUC (0 to 8 hrs) in Sprague-Dawley rat plasma at 25 mg/kg, po by LC-MS/MS analysis; type: ADME, organism-based; parameters: time < 8 hr, dose 25 mg/kg, route oral; how it was run: as §2
[10] = tested on: Z-138; test: Prodrug activation in human Z138 cells assessed as 9-((2R,3R,4S,5R)-5-(((((2-(1H-Indol-3-yl)ethyl)amino)-(hydroxy)phosphoryl)oxy)methyl)-3,4-dihydroxytetrahydrofuran-2-yl)-2-amino-7-(2-(4-chlorophenoxy)ethyl)-6-oxo-6,9-dihydro-1H-purin-7-ium formation per 5 million cells at 150 uM after 12 hrs by LC-MS/MS analysis; type: cell-based; details: z-138, 12 h; how it was run: as §1
[11] = Half life in HEPES buffer at 80 uM at pH 7.2 by RP-HPLC analysis; type: physicochemical
How it was run: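 Compound at 80 µM in 20 mM HEPES (pH 7.2 or 2.0) incubated at 37 °C; aliquots analyzed by RP-HPLC at 0, 1, 4, 6, 12, 18 and 24 h to follow methylthioalkyl deprotection and derive half-life.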

[12] = target: T1, Adenosine 5'-monophosphoramidase HINT1; test: Prodrug activation in human GRANTA-519 cells assessed as Hint1 mediated 2-amino-7-(2-(4-chlorophenoxy)ethyl)-9-((2R,3R,4S,5R)-3,4-dihydroxy-5-(phosphonooxymethyl)tetrahydrofuran-2-yl)-6-oxo-6,9-dihydro-1H-purin-7-ium formation per 5 million cells at 150 uM after 12 hrs by LC-MS/MS analysis; type: cell-based
How it was run: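 Five million MCL cells in RPMI/10% FBS with penicillin, streptomycin and L-glutamine were exposed to compound (150 µM) for 12 h at 37 °C. Cells were washed in cold PBS, extracted in MeOH/NH4OAc (60:40) with 80 fmol internal standards, freeze-thawed three times, then filtered and dried. Residue was taken up in HEPES for LC-MS/MS, quantified against an internal-standard curve.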

[13] = Antiproliferative activity against human Mino cells after 48 hrs by Annexin V/propidium iodide based flow cytometric analysis; type: functional, cell-based; how it was run: as §3
[14] = target: Eukaryotic translation initiation factor 4E (Homo sapiens) (UniProt P06730); test: Inhibition of eIF4E in human Mino cells assessed as down regulation of c-Myc protein expression at 100 uM after 48 hrs in presence of ibrutinib by Western blot analysis; type: cell-based; how it was run: as §4
[15] = target: Eukaryotic translation initiation factor 4E (Homo sapiens) (UniProt P06730); test: Inhibition of eIF4E in human Mino cells assessed as potentiation of dexamethasone induced antiproliferation at 100 uM preincubated for 48 hrs followed by thymidine addition measure after 16 hrs by Thymidine incorporation assay; type: cell-based; how it was run: as §5
[16] = tested on: Rattus norvegicus; test: AUC (0 to 8 hrs) in Sprague-Dawley rat plasma assessed as 9-((2R,3R,4S,5R)-5-(((((2-(1H-Indol-3-yl)ethyl)amino)-(hydroxy)phosphoryl)oxy)methyl)-3,4-dihydroxytetrahydrofuran-2-yl)-2-amino-7-(2-(4-chlorophenoxy)ethyl)-6-oxo-6,9-dihydro-1H-purin-7-ium at 2.5 mg/kg, iv by LC-MS/MS analysis; type: ADME, organism-based; parameters: time < 8 hr, dose 2.5 mg/kg, route intravenous; details: in vivo; how it was run: as §2
[17] = target: Eukaryotic translation initiation factor 4E (Homo sapiens) (UniProt P06730); test: Inhibition of eIF4E in human GRANTA-519 cells assessed as disruption of interaction between protein and mRNA 5'-cap at 10 to 100 uM by m7GTP pull-down assay; type: cell-based
How it was run: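 Eight to ten million treated MCL cells washed in cold PBS, lysed in cap binding buffer, and eIF4E binding captured on m7GTP-Sepharose beads (pull-down).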

[18] = target: Eukaryotic translation initiation factor 4E (Homo sapiens) (UniProt P06730); test: Inhibition of eIF4E in human Mino cells assessed as increase in p27 protein expression after 48 hrs by Western blot method; type: cell-based; how it was run: as §4
[19] = tested on: Rattus norvegicus; test: Cmax in Sprague-Dawley rat assessed as 9-((2R,3R,4S,5R)-5-(((((2-(1H-Indol-3-yl)ethyl)amino)-(hydroxy)phosphoryl)oxy)methyl)-3,4-dihydroxytetrahydrofuran-2-yl)-2-amino-7-(2-(4-chlorophenoxy)ethyl)-6-oxo-6,9-dihydro-1H-purin-7-ium level at 25 mg/kg, po measured at 30 mins post dose by LC-MS/MS analysis; type: ADME, organism-based; parameters: dose 25 mg/kg, route oral; details: in vivo, 0.5 h; how it was run: as §2
[20] = tested on: Plasma; test: Prodrug activation in Sprague-Dawley rat assessed as Hint1 mediated 2-amino-7-(2-(4-chlorophenoxy)ethyl)-9-((2R,3R,4S,5R)-3,4-dihydroxy-5-(phosphonooxymethyl)tetrahydrofuran-2-yl)-6-oxo-6,9-dihydro-1H-purin-7-ium formation in plasma at 2.5 mg/kg, iv or 25 mg/kg, po by LC-MS/MS analysis; type: organism-based; details: in vivo; how it was run: as §2

Chain of Eukaryotic translation initiation factor 4E (Homo sapiens) (P06730 whole entry): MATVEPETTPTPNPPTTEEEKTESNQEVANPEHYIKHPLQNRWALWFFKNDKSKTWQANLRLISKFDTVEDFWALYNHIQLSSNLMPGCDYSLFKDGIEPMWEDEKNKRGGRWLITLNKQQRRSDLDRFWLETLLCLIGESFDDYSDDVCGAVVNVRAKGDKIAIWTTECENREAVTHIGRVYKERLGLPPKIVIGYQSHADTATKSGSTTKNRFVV
T1 sequence (P49773 whole entry): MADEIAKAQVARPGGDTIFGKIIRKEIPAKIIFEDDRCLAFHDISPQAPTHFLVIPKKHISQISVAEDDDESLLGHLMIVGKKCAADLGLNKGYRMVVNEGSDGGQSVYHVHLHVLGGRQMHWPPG

Drug metabolism [1]: 272 pmol
bioavailability [2]: 23%
half-life at 150 µM [4]: 7.2 h
inhibition [5]: inactive
inhibition [8]: Active
AUC(0-t) at 8 h [9]: 28.3 ng·h/mL
Drug metabolism [10]: 37.3 pmol
half-life at 80 µM [11]: 8.5 h
Drug metabolism [12]: 10.3 pmol
inhibition [14]: Active
inhibition [15]: Active
AUC [16]: 0.5 µg·min/mL
inhibition [17]: Active
inhibition [18]: Dose-dependent effect
Cmax [19]: 6 ng/mL
Drug metabolism [20]: Metabolite_Notdetected
SMILES: CSCCOP(=O)(NCCc1c[nH]c2ccccc12)OC[C@H]1O[C@@H](n2c[n+](CCOc3ccc(Cl)cc3)c3c(=O)[nH]c(N)nc32)[C@H](O)[C@@H]1O (stereo not given in full)
Activity [3]: Toxic
Activity [6]: Dose-dependent effect
Activity [7]: 100%
IC50 [13]: > 200 µM
